Screens deposited in PubChem by The Scripps Research Institute Molecular Screening Center.
Hits are enriched below; roughly 1.9% of the tested compounds scored in any of these assays.
M4 PAM = positive allosteric modulators of human muscarinic M4 receptor | CHO-K1 hM4/Gqi5, Fluo-8 calcium fluorescence, ACh EC20; 0% = ACh EC20, 100% = maximal ACh | activation, % at 3 µM | actives 0.4% (n = 360,000) | AID 624126;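 active = activation above its plate's cutoff, the mean activation of sample wells plus 3 SD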
CHRM5 PAM = positive allosteric modulators of human muscarinic M5 receptor. P08912. CHO-K1 hM5, Fluo-8 calcium, ACh EC20 PAM; 0% = ACh EC20, 100% = ACh EC100. AID 624038. activation, % at 3 µM. actives 0.3% (n = 360,000);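 active = activation above the run cutoff, the mean activation of all test compounds plus 3 SD, cut at about 18% in these data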
Target sequence (P08912 whole entry, looked up): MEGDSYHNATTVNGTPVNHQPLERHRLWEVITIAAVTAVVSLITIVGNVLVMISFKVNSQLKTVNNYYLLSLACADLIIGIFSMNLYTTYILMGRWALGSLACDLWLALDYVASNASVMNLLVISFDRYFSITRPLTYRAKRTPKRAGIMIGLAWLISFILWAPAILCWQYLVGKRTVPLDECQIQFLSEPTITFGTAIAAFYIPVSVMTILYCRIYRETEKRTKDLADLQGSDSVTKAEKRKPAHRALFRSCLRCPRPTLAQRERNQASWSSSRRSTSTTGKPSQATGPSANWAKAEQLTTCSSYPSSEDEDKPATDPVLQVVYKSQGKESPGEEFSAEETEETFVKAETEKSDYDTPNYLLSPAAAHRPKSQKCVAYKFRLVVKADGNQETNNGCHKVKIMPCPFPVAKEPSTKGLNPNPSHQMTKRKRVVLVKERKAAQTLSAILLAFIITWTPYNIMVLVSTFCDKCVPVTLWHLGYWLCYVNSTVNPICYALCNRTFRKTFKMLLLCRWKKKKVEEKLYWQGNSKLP
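system = human M5 receptor in CHO-K1 cells | compound = one concentration, 3 µM final (nominal) | schedule = Post-acetylcholine fluorescence recording 140 s | signal = Fluo-8 calcium dye fluorescence, kinetic read | benchmarks = low control EC20 acetylcholine (0%), high control EC100 acetylcholine (100%) | repeats = singlicate, one well per test compound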
M4 antag = blocks acetylcholine activation of human M4 receptor; P08173; CHO-hM4 cells, ACh EC80, Fluo-8 calcium fluorescence; inhibition, % at 3 µM; actives 0.73% (n = 360,000); AID 624125;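 active = inhibition above its plate's cutoff, the mean inhibition of sample wells plus 3 SD, cut at about 27% in these data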;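 also: 0% = acetylcholine EC80 with DMSO and 100% = DMSO without agonist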
M4 ag = CHRM4 agonism in calcium assay; activation, % at 3 µM; actives 0.14% (n = 360,000); P08173; CHO-K1 hM4/Gqi5, Fluo-8 calcium fluorescence; vehicle 0%, full acetylcholine response 100%;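 active = activation above the run mean over all test wells plus 3 SD, cut at about 32% in these data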;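 also: peak over basal fluorescence ratio per well then scaled between controls; 0% = DMSO wells and 100% = acetylcholine at EC100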
M5 antag = antagonists of human muscarinic M5 receptor (CHRM5) | CHO-hM5 cells, Fluo-8 calcium fluorescence, ACh EC80 | inhibition, % at 3 µM | P08912 | AID 624040 | actives 0.59% (n = 360,000);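 active = inhibition above a per-plate cutoff, the mean of that plate's test compounds plus 3 SD, cut at about 27% in these data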;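 also: 0% = acetylcholine EC80 with DMSO and 100% = DMSO without agonist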
M5 ag = agonists of human muscarinic M5 receptor (CHRM5). CHO-K1 hM5 cells, Fluo-8 calcium fluorescence; 0% DMSO wells, 100% maximal acetylcholine response. activation, % at 3 µM. actives 0.19% (n = 360,000). AID 624037;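 active = activation above the run's mean over test compounds plus 3 SD, cut at about 23% in these data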;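 also: signal is peak over basal fluorescence ratio across the kinetic read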
* hit, by the source's call.

SMILES | M4 PAM | CHRM5 PAM | M4 antag | M4 ag | M5 antag | M5 ag
CC(=O)c1ccc(S(=O)(=O)Nc2ccc(C(=O)NCC(c3cccs3)N3CCOCC3)cc2)cc1 (stereo not drawn) | 8.8 | -8.2 | -23.8 | 2.2 | 7.1 | -2.1
CCN(CC)C(=O)CSc1nnc(-c2ccccn2)n1-c1ccccc1OC | 19.6 | 11.1 | 30.6* | 1.8 | -13.6 | 1.6
C(=C\c1ccccc1)/CN1CCN(C(c2cccs2)c2nnnn2Cc2ccccc2)CC1 (stereo not drawn) | -14.3 | -20.4 | -7.6 | 8.4 | 10.0 | -6.9
Cc1cccc(N2CCN(C(=O)Cn3sc4nc(C)cc(C)c4c3=O)CC2C)c1 (stereo not drawn) | -16.0 | -15.7 | 53.9* | 27.6 | 16.3 | 13.2
O=C(CSc1ccc2nnc(CCNC(=O)c3ccccc3)n2n1)NCc1ccco1 | -0.9 | -6.9 | 2.0 | -0.1 | 27.9* | -5.6
Cc1ccccc1S(=O)(=O)NC(=O)C1(C)CCN1C(=O)C1CCCCC1 (stereo not drawn) | 4.6 | -2.3 | -18.1 | 1.2 | -2.4 | -0.3
CN1C[C@@H]2C(c3ccccc3)C3(c4ccccc4)CC2(C3)[C@H]1c1ccccc1 (stereo partly drawn) | -18.3 | -41.1 | 45.3* | 0.7 | 15.6 | -7.8
CC(C(=O)Nc1ccc2c(c1)OCCO2)N1Cc2ccccc2C1=O (stereo not drawn) | 3.1 | -6.0 | -1.3 | 0.2 | 23.5 | -4.6
O=C(CC1(O)CCCCC1)OC1CCCC1 | 2.3 | -1.2 | 1.3 | 0.5 | 7.0 | 0.9
CCOC(=O)C1=C(CC)Nc2ccccc2N/C1=N\S(=O)(=O)c1cc(Br)ccc1Br | -17.2 | -16.1 | 14.9 | 29.3 | 64.7* | 2.1
Cc1ccc(NC(=O)C[n+]2ccn(C3=C([O-])c4ccccc4C3=O)c2)cc1 | -7.1 | -17.2 | 7.7 | 15.4 | 29.4* | -2.3
O=c1[nH]c(C2CCN(S(=O)(=O)c3cccc([N+](=O)[O-])c3)CC2)nc2c1nnn2Cc1ccccc1 | -20.5 | 2.6 | 55.1* | 0.9 | 7.9 | -1.9
CCCCOc1ccc(C(=O)NCCOc2cccc(OC)c2)cc1 | 1.9 | 0.3 | -12.1 | 1.8 | -6.1 | -4.6
CC(OC(=O)c1cccc(S(=O)(=O)N2CCN(C)CC2)c1)C(=O)Nc1ccc(C(N)=O)cc1 (stereo not drawn) | 5.3 | -8.6 | -4.4 | 0.5 | 3.3 | 3.5
O=C(NC1CCCC1)C1C(c2ccc(C(F)(F)F)cc2)=Nc2ccccc2N1C(=O)c1cccc(C(F)(F)F)c1 (stereo not drawn) | -7.1 | -12.0 | 35.0* | -0.3 | 9.1 | -0.7
CC(C)=CC(=O)O[C@@H]1Cc2c(ccc3ccc(=O)oc23)OC1(C)C | 15.3 | 25.4* | -13.3 | -1.9 | -1.4 | -7.3
CCCC(=O)Nc1ccc(-c2csc(NNC(C)=O)n2)cc1 | 15.3 | 20.8* | -8.9 | 0.2 | -11.6 | 5.3
CS(=O)(=O)c1ccc(Cl)c(NC(=O)CCN2C(=O)C3CC=CCC3C2=O)c1 (stereo not drawn) | 2.0 | -1.8 | 9.2 | 0.1 | 13.8 | 1.0
c1ccc(-n2c3ccccc3c3ccccc32)cc1 | -0.8 | 18.6* | -6.8 | -0.4 | -8.4 | 7.2
NC1=NC(=O)C(c2ccccc2)(c2ccccc2)S1 | -2.3 | 2.2 | -8.2 | 0.2 | 1.4 | 1.5
COc1ccc(C(=O)C2CCCN(C3Cc4ccccc4C3)C2)cc1OC (stereo not drawn) | -17.7 | -11.2 | 29.4* | 0.8 | 10.8 | -10.3
COC(=O)c1cc(NC(=O)/C=C/c2ccc3c(c2)OCO3)cc(C(=O)OC)c1 | 9.6 | 1.2 | 35.7* | 5.5 | 10.4 | -0.6
CCC(Oc1ccccc1)C(=O)NCc1ccc(S(N)(=O)=O)cc1 (stereo not drawn) | 20.4* | 1.7 | -3.0 | 1.3 | -5.0 | -0.9
COc1ccccc1C(=O)Nc1ccc2c(c1)nc(CN1CCN(C(C)=O)CC1)n2C | 6.5 | -1.5 | 27.2* | 1.5 | 5.9 | 2.5
Cc1ccccc1NC(=O)NNC(=O)COc1ccc2ccccc2c1 | 9.5 | -3.9 | -6.0 | 3.4 | 4.6 | -3.7
CC(C)C(C)NC(=O)CN1C(=O)NC2(CCc3ccccc32)C1=O (stereo not drawn) | 14.5* | 4.6 | -23.8 | -0.4 | -4.0 | -0.2
CC1Cc2nc(SCC(=O)NCc3ccccc3)n(Cc3ccccc3)c(=O)c2S1 (stereo not drawn) | -16.1 | -6.4 | 37.9* | 4.2 | -4.0 | -3.7
CCc1ccc(-c2nc(CN3CCC(C(=O)N4CCN(c5ccccc5)CC4)CC3)c(C)o2)cc1 | -26.6 | -15.6 | 9.5 | 41.0* | 9.9 | 6.1
CCCCCOc1ccc(Br)cc1CSC(=N)N | -14.3 | -17.0 | 25.0 | 12.4 | 31.9* | 4.5
